Measurements from ChEMBL document CHEMBL3414571, “The discovery of macrocyclic XIAP antagonists from a DNA-programmed chemistry library, and their optimization to give lead compounds with in vivo antitumor activity” (J Med Chem, 2015).
Numbered stars: 1 amine (or outer) side, 2 acyl side, 3 side chain; on linkers, the order of the positions; unused ones are H or OH. Bridge positions count the residues as written; N and C are the ends. Square brackets hold non-standard residues; d marks the D form. Peptide text beside a SMILES is read from it. * marks the point of attachment. X1 = O=C(O)CN(CCN[*:1])CCn1cc(CCC(=O)[*:2])nn1; NMeA = CN[C@@H](C)C(=O)O; Pra = C#CC[C@H](N)C(=O)O; X2 = [N-]=[N+]=NCC*

What was measured:
MDA-MB-231 = experiment: Antiproliferative activity against human MDA-MB-231 cells assessed as inhibition of cell proliferation after 72 hrs by MTS assay; format: functional, cell-based; conditions: MDA-MB-231, 72 h
[1] = Inhibition of XIAP BIR2 (124 to 240 residues) C202A/C213G mutant (unknown origin) incubated for 60 mins by biotinylated SMAC peptide Alpha-screen assay; design: species or system Homo sapiens
A549 = experiment: Antiproliferative activity against human A549 cells assessed as inhibition of cell proliferation after 72 hrs by MTS assay; format: functional, cell-based; conditions: A549, 72 h
[2] = Antiproliferative activity against human A875 cells assessed as inhibition of cell proliferation after 72 hrs by MTS assay; format: functional, cell-based; conditions: A875, 72 h
[3] = target: E3 ubiquitin-protein ligase XIAP (Homo sapiens, UniProt P98170); experiment: Inhibition of XIAP BIR3 (241 to 356 residues) (unknown origin) incubated for 60 mins by fluoresceinated modified SMAC peptide based fluorescence polarization assay
BIR2 domain of XIAP = BIR2 domain of XIAP (Homo sapiens, UniProt P98170, C202A/C213G); experiment: Inhibition of XIAP BIR2-3 (124 to 356 residues) C202A/C213G mutant (unknown origin) in human THP1 cells using fluoresceinated caspase-3 substrate by caspase-3 rescue assay; format: cell-based, THP-1
[4] = target: Baculoviral IAP repeat-containing protein 2 (Homo sapiens, UniProt Q13490); experiment: Inhibition of cIAP1 BIR2-3 (154 to 352 residues) (unknown origin) fluoresceinated dimeric SMAC peptide based fluorescence polarization assay
[5] = Half life in Balb/C mouse at 1 mg/kg, iv administered as single dose by LC-MS/MS method; format: ADME, organism-based; design: dose 1 mg/kg, route intravenous; conditions: in vivo
Method in brief: (§1)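 Mice received one intravenous dose, and parent compound levels in blood were monitored over time. Plasma pharmacokinetic parameters were derived from these concentration–time profiles.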

[6] = Mean residence time in Balb/C mouse at 1 mg/kg, iv administered as single dose by LC-MS/MS method; format: ADME, organism-based; design: dose 1 mg/kg, route intravenous; conditions: in vivo; method in brief: as §1
Mus musculus = experiment: AUClast in Balb/C mouse at 1 mg/kg, iv administered as single dose by LC-MS/MS method; format: ADME, organism-based, Plasma; design: time 0 - last, dose 1 mg/kg, route intravenous; conditions: in vivo; method in brief: as §1
[7] = Volume of distribution at steady state in Balb/C mouse at 1 mg/kg, iv administered as single dose by LC-MS/MS method; format: ADME, organism-based; design: dose 1 mg/kg, route intravenous; conditions: in vivo, read-out: Vdss; method in brief: as §1

Sequence of E3 ubiquitin-protein ligase XIAP (P98170 whole entry, looked up, the tested form may be a part): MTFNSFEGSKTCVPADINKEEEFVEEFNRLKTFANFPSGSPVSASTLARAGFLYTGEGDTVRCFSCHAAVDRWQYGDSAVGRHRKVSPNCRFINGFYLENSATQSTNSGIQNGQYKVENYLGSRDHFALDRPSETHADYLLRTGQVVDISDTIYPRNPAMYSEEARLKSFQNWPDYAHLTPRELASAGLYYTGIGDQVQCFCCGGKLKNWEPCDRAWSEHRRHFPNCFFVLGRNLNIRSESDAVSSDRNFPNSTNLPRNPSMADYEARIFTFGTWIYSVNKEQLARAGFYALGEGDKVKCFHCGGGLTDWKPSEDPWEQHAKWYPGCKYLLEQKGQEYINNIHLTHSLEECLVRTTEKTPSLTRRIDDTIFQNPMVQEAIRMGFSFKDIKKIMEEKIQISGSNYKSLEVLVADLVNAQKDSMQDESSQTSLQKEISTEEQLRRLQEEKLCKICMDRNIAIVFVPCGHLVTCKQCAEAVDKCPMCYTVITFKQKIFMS
Sequence of BIR2 domain of XIAP (P98170 whole entry C202A/C213G, looked up, the tested form may be a part): as the sequence (P98170 whole entry, looked up, the tested form may be a part) above, with C202A, C213G counted along it
Sequence of Baculoviral IAP repeat-containing protein 2 (Q13490 whole entry, the tested form may be a part): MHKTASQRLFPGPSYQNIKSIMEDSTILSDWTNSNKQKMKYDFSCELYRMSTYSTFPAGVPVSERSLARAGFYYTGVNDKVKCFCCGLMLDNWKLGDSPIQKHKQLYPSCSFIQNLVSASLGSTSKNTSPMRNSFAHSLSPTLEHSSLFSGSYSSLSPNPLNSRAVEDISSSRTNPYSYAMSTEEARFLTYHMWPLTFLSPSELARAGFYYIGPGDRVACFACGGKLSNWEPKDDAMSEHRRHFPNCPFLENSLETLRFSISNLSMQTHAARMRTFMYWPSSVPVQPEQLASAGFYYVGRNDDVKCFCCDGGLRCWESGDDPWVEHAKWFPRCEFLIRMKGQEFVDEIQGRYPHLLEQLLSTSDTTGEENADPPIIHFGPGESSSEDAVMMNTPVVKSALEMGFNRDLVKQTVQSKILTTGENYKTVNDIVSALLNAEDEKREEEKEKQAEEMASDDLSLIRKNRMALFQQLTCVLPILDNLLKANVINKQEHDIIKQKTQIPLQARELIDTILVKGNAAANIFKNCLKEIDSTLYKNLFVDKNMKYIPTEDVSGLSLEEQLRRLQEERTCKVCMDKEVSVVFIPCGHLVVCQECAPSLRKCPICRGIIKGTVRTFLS

`CN[C@@H](C)C(=O)N[C@H](C(=O)N1C[C@@H]2C[C@H]1C(=O)N[C@@H](Cc1ccc3ccccc3c1)C(=O)N[C@H](C(=O)O)Cc1ccc(cc1)OCc1cn(nn1)[C@H]1C[C@@H](C(=O)N[C@@H](Cc3ccc4ccccc4c3)C(=O)N[C@H](C(=O)O)Cc3ccc(cc3)OCc3cn2nn3)N(C(=O)[C@@H](NC(=O)[C@H](C)NC)C(C)C)C1)C(C)C` gave an IC50 (MDA-MB-231) of 82 nM, an IC50 [1] of 333 nM and an IC50 (A549) of over 25000 nM. It also gave an IC50 [2] of 218 nM, an IC50 [3] of 40 nM and an EC50 (BIR2 domain of XIAP) of 59 nM.
Work on `CN[C@@H](C)C(=O)N[C@H](C(=O)N1C[C@@H]2C[C@H]1C(=O)N[C@@H](Cc1ccc3ccccc3c1)C(=O)N[C@H](C(=O)O)Cc1ccc(cc1)OCc1cn2nn1)C1CCCCC1` yielded an IC50 [1] of 2270 nM and an IC50 [3] of 235 nM.
Compound `CN[C@@H](C)C(=O)N[C@H](C(=O)N1C[C@@H]2C[C@H]1C(=O)N[C@@H](Cc1ccc3ccccc3c1)C(=O)N[C@H](C(=O)O)Cc1cn(nn1)[C@H]1C[C@@H](C(=O)N[C@@H](Cc3ccc4ccccc4c3)C(=O)N[C@H](C(=O)O)Cc3cn2nn3)N(C(=O)[C@@H](NC(=O)[C@H](C)NC)C(C)C)C1)C(C)C` has an IC50 (MDA-MB-231) of 2010 nM, an IC50 [4] of 3 nM and an IC50 [1] of 300 nM. It also gave an IC50 (A549) of over 25000 nM, an IC50 [2] of 6140 nM and a half-life [5] of 9.6 min. For the same compound, the MRT [6] was 15 min, the IC50 [3] was 65 nM and the AUClast (Mus musculus) was 1070 ng·h/mL. It also gave a Vd [7] of 0.18 L/kg and an EC50 (BIR2 domain of XIAP) of 49 nM.
Work on `C#CC[C@H](NC(=O)[C@H](C)NC)C(=O)N1CCC[C@H]1C(=O)N[C@@H](Cc1ccccc1)C(=O)N[C@@H](Cc1ccc(OCCN=[N+]=[N-])cc1)C(=O)O` (H-[NMeA][Pra]PFY(X2)-OH) yielded an IC50 [1] of 540 nM and an IC50 [3] of 180 nM.
In the case of `CN[C@@H](C)C(=O)N[C@H](C(=O)N1C[C@@H]2C[C@H]1C(=O)N[C@@H](Cc1ccccc1)C(=O)N[C@H](C(=O)O)Cc1ccc(cc1)OCc1cn(nn1)[C@H]1C[C@@H](C(=O)N[C@@H](Cc3ccccc3)C(=O)N[C@H](C(=O)O)Cc3ccc(cc3)OCc3cn2nn3)N(C(=O)[C@@H](NC(=O)[C@H](C)NC)C(C)C)C1)C(C)C`, the IC50 (MDA-MB-231) is reported as 2940 nM, the IC50 [1] is reported as 3 nM and the IC50 (A549) is reported as over 25000 nM. It also gave an IC50 [2] of 4220 nM, an IC50 [3] of 68 nM and an EC50 (BIR2 domain of XIAP) of 45 nM.
Compound `CN[C@@H](C)C(=O)N[C@H](C(=O)N1C[C@@H]2C[C@H]1C(=O)N[C@@H](Cc1ccccc1)C(=O)N[C@H](C(=O)O)Cc1ccc(cc1)NC(=O)CCc1cn(nn1)[C@H]1C[C@@H](C(=O)N[C@@H](Cc3ccccc3)C(=O)N[C@H](C(=O)O)Cc3ccc(cc3)NC(=O)CCc3cn2nn3)N(C(=O)[C@@H](NC(=O)[C@H](C)NC)C(C)C)C1)C(C)C` has an IC50 (MDA-MB-231) of 7900 nM, an IC50 [1] of 6 nM and an IC50 (A549) of over 25000 nM. It also gave an IC50 [3] of 47 nM and an EC50 (BIR2 domain of XIAP) of 70 nM.
In the case of `CN[C@@H](C)C(=O)N[C@H](C(=O)N1C[C@@H]2C[C@H]1C(=O)N[C@@H](Cc1ccccc1)C(=O)N[C@H](C(=O)O)Cc1ccc(cc1)OCc1cn2nn1)C(C)C`, the IC50 (MDA-MB-231) is reported as 12500 nM, the IC50 [1] is reported as 139 nM and the IC50 (A549) is reported as over 25000 nM. It also gave an IC50 [2] of over 10000 nM, an IC50 [3] of 160 nM and an EC50 (BIR2 domain of XIAP) of 1400 nM.
With `CN[C@@H](C)C(=O)N[C@H](C(=O)N1C[C@@H]2C[C@H]1C(=O)N[C@@H](Cc1ccccc1)C(=O)N[C@H](C(=O)O)Cc1ccc(cc1)NC(=O)CCc1cn2nn1)C(C)C` the IC50 [1] was 1970 nM, the IC50 [3] was 110 nM and the EC50 (BIR2 domain of XIAP) was 6700 nM.
With `CN[C@@H](C)C(=O)N[C@H]1CCCCNC(=O)CCc2cn(nn2)CCCC[C@@H](C(=O)O)NC(=O)[C@H](Cc2ccccc2)NC(=O)[C@@H]2CCCN2C1=O` the IC50 [1] was over 18800 nM and the IC50 [3] was 1360 nM.
`CN[C@@H](C)C(=O)N[C@H]1CCCCNC(=O)CCc2cn(nn2)CCN(CC(=O)O)CCNC(=O)[C@H](Cc2ccccc2)NC(=O)[C@@H]2CCCN2C1=O` (H-[NMeA]KPF[X1]; lactam 2-C) gave an IC50 [1] of over 18800 nM and an IC50 [3] of 900 nM.
